The values below come from ChEMBL document CHEMBL4513216, “Probing the Open Global Health Chemical Diversity Library for Multistage-Active Starting Points for Next-Generation Antimalarials” (ACS Infect Dis, 2020).

The structures appear in SMILES notation.

The nature of this data set: Toxicity liver stage against HepG2, at 10uM. The class given is cell-based. On the set-up: test concentration 10 uM, cell line HepG2-A16-CD81EGFP. The conditions noted are these: human, HepG2-A16-CD81EGFP cells; read-out: INHIBITION
In outline: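 Uninfected HepG2-A16-CD81EGFP cells, 3 × 10^3 per well, 1536-well, plated on prespotted compound at 10 μM final, parasite-free screening media added to match infected plates; puromycin 10 μM positive, DMSO 0.5% negative; run in parallel with 48 h PbLuc assay at 37 °C, 5% CO2; viability by CellTiter-Glo luminescence, normalized to controls.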
Turning to `COCCS(=O)(=O)NC(C)c1ccccc1Cl` (stereo not given), the cytotoxicity at 10 µM worked out at 5.53%.
As to `CCCc1cc(NCCN2CCNC2=O)n2nccc2n1`, the cytotoxicity at 10 µM is -6.42%.
For `CN(CCOc1cccc(CN)c1)C1CCOCC1`, the cytotoxicity at 10 µM is -1.35%.
To `COc1cc(C)ccc1OCc1nc(C(=O)N2CCC(C)CC2)co1` belongs -45%.
Take `O=C(c1ccc(Cl)cc1)N1CCC(N2CCNC2=O)CC1`: the cytotoxicity at 10 µM was 12.6%.
Take `Cc1cc(C)n(CC2CCCN2C(=O)CCc2ccco2)n1` (stereo not given): the cytotoxicity at 10 µM was -3.75%.
`O=S(=O)(CC1CCCN1S(=O)(=O)C1CC1)c1ccccc1` (stereo not given): the cytotoxicity at 10 µM was -5.75%.
Consider `CCn1ncc(S(=O)(=O)N[C@@H]2CC[C@@H](n3ccnc3)[C@@H]2O)c1C`, for which the cytotoxicity at 10 µM is -3.4%.
With `CC(C)CC(=O)N1CCC2(CC1)NC(=O)[C@H]1CN(C(=O)N(C)C)C[C@H]12`, the cytotoxicity at 10 µM was -1.74%.
To `CCn1cnnc1CNC(=O)NC(c1ccc(OC)cc1)C1CC1` (stereo not given) belongs 1.77%.
Take `O=C1N(c2cncnc2)CCC12CCCN(Cc1cccnc1)C2` (stereo not given): the cytotoxicity at 10 µM is -79.6%.
As for `CN(C)Cc1nc(C(C)(C)NC(=O)C2CC(=O)N(CC3CC3)C2)no1` (stereo not given), the cytotoxicity at 10 µM is -5.9%.
On to `O=C(Nc1ccccc1Oc1cccc(F)c1)NC1CCS(=O)(=O)C1` (stereo not given), for which the cytotoxicity at 10 µM is -6.07%.
As for `CC(C)n1nc(CN2CCCC2=O)c2c1CN(C(=O)c1ccc[nH]1)C2`, the figure is 5.39%; as for `CCCC(C(=O)NCCc1nc(C)cs1)N(C)C` (stereo not given), -4.17%.
In the case of `O=C(NCc1cccs1)[C@H]1CC[C@@H]2[C@@H](CCN2c2ncccn2)O1`, the cytotoxicity at 10 µM was -24.2%.
Consider `CN(C)CCN1CCC2[C@@H]1CCN2Cc1ccc2c(c1)OCO2` (stereo not given in full), for which the cytotoxicity at 10 µM was -4.28%.
In the case of `Cc1noc(C)c1CN1CCn2c(COC(C)C)nnc2C1`, the cytotoxicity at 10 µM was -113%.
Regarding `CN1CC[C@H](N(Cc2ccccc2)C2COC2)C[C@H](O)C1`, the cytotoxicity at 10 µM is 4.27%.
On to `CCc1cc(N2CCC(NC(=O)CCC3CCCO3)CC2)ncn1` (stereo not given), for which the cytotoxicity at 10 µM came to 8.31%.
With `CS(=O)(=O)c1cn[nH]c1C1CCCCN1C(=O)c1cncs1` (stereo not given), the cytotoxicity at 10 µM was -19.1%.
To `Cc1nc(CCNC(=O)C(N)c2c(C)n[nH]c2C)sc1C` (stereo not given) belongs 2.08%; to `CNC(=O)c1cccc(CCNS(C)(=O)=O)c1`, 13.4%; to `O=C(c1ccc(CN2CCCCC2)cc1)N1CCCC1c1cccs1` (stereo not given), -7.15%.
Take `O=c1[nH]c2cn(-c3cccc(Cl)c3)c(=O)n2[nH]1`: the cytotoxicity at 10 µM is 1.35%.
To `CCn1nnnc1-c1cccc(NC(N)=O)c1` belongs 8.92%.
With `COc1ccc(C(=O)NC2CC2)c(OC2CCN(C3CCC3)CC2)c1`, the cytotoxicity at 10 µM was found to be 0.542%.
Regarding `Cc1occc1CNC(=O)C1CCN(C(=O)OC(C)(C)C)C1` (stereo not given), the cytotoxicity at 10 µM was 3.67%.
As to `Cc1cnn(CC(C)NCc2ccccc2OCc2cccnc2)c1` (stereo not given), the cytotoxicity at 10 µM is -12.9%.
To `CC(CCc1cccn1C)NC(=O)Nc1cccn(C)c1=O` (stereo not given) belongs 3.14%; to `Cc1ccc(N2CCCC(NCc3nnc(-c4ccco4)o3)C2)nn1` (stereo not given), -9.07%.
`Nc1nccnc1C1CN(C(=O)COc2cccnc2)CCO1` (stereo not given): the cytotoxicity at 10 µM was -1.83%.
Consider `COCCC1(C(=O)O)CCCN(Cc2cc3c(cc2C)OCO3)C1` (stereo not given), for which the cytotoxicity at 10 µM is -2.37%.
To `COc1ccc(NC(=O)NC(C)c2nc[nH]n2)cc1Cl` (stereo not given) belongs 0.0264%; to `Cc1nn(C)c(C)c1CC(=O)N1CCCN(c2cccnn2)CC1`, -2.1%.
As to `COc1ncccc1NC(=O)N(Cc1ccccn1)C1CC1`, the cytotoxicity at 10 µM worked out at 9.11%.
Turning to `CCCN1CCC(NC(=O)c2ccnc(SCC)c2)CC1`, the cytotoxicity at 10 µM was -4.14%.
On to `Cc1cc(N(C)C)nc(C2COCCN2Cc2cc(C)on2)n1` (stereo not given), for which the cytotoxicity at 10 µM was -3.55%.
As for `Cc1cnc(C(=O)N2C[C@H](N3CCOCC3)[C@@H]3OCCC[C@@H]32)cn1`, the figure is -107%; as for `O=C(c1cnc2[nH]c(=O)[nH]c(=O)c2c1)N1CCCC1C1CCCCC1` (stereo not given), -5.94%; as for `CO[C@H]1CCN(Cc2cccc(C)n2)[C@@H]2CN(Cc3cccnc3)C[C@H]12`, -11.3%.
Take `c1nnc(Nc2cncc(C3CCCN3CC3CC3)n2)s1` (stereo not given): the cytotoxicity at 10 µM was 3.01%.
Consider `COc1cccc(N2CCN(Cc3ccc4ccn(C)c4c3)CC2=O)c1`, for which the cytotoxicity at 10 µM was found to be 17.3%.
`Cc1cnn(CC2CN(Cc3nnc(C4CC4)n3C)CCO2)c1` (stereo not given): the cytotoxicity at 10 µM is -2.72%.
With `CCc1noc(CS(=O)(=O)C/C=C/c2ccccc2)n1`, the cytotoxicity at 10 µM is -18.4%.
Regarding `COc1ccc2c(c1OC)Cc1c-2nc(N)c(C#N)c1C1CCOC1` (stereo not given), the cytotoxicity at 10 µM came out at 28.6%.
For `CN(C)C(=O)C1(Oc2ccc(Cl)cc2)CCNCC1`, the cytotoxicity at 10 µM amounted to 13.7%.
Consider `O=C(Cn1cnc(NC(=O)CC2CCCC2)n1)NCc1ccccc1`, for which the cytotoxicity at 10 µM is -4.1%.
As to `CCCNC(=O)CN1CCN(c2nc(CC)ns2)CC1`, the cytotoxicity at 10 µM is -3.53%.
As to `CN(Cc1nccn1CC(F)(F)F)C(=O)c1ccc2c(c1)OCO2`, the cytotoxicity at 10 µM amounted to 1.09%.
For `O=C(Cc1ccccc1)N1CC[C@H]2[C@@H]1CCC(=O)N2Cc1ccncc1`, the cytotoxicity at 10 µM was found to be 3.07%.
As for `c1nc2n(c1CN1CCOCC1)CCN(C1CCOC1)CC2` (stereo not given), the cytotoxicity at 10 µM was -136%.
For `CN(CCO)c1ncc(-c2ccc(NC(=O)[C@@H]3CCCCN3)cc2)cn1`, the cytotoxicity at 10 µM was determined as 0.609%.
To `CN(Cc1cccnc1)C[C@@H]1OC[C@H]2CN(Cc3ccco3)CC[C@H]21` belongs -147%; to `CCn1cc(CN2CCCN(C(=O)CCc3nccs3)CC2)cn1`, -2.53%.
Turning to `Cc1ccc(CCCC(=O)N2CCCC(CS(N)(=O)=O)C2)s1` (stereo not given), the cytotoxicity at 10 µM worked out at 17.9%.
For `Cc1cc(=O)[nH]cc1C(=O)N1CCN(C)c2ccccc2C1`, the cytotoxicity at 10 µM is -10.1%.
Take `COC(=O)NCC(=O)NCC1(c2c(F)cccc2F)CCCC1`: the cytotoxicity at 10 µM was -3.56%.
Turning to `CCc1ncc2c(n1)CN(Cc1nnc(Cc3ccccc3)o1)CC2`, the cytotoxicity at 10 µM was -3.04%.
For `CC(=O)N[C@H](C)c1c(-c2ccc(Cl)cc2)noc1C(=O)O`, the cytotoxicity at 10 µM came out at 3.29%.
On to `CCCn1nnnc1COc1ccc(C(=O)OC)cc1`, for which the cytotoxicity at 10 µM was -5.58%.
As for `CN(Cc1ccccc1)C(=O)c1cc2c(c(S(N)(=O)=O)c1)CCC2`, the cytotoxicity at 10 µM is -41.5%.
For the compound `COc1c(CNCc2cccnc2N2CCN(C)CC2)c(C)nn1C`, the cytotoxicity at 10 µM is -134%.
For `Cn1cnnc1C1CCCN(C(=O)c2cc(Cl)c3c(c2)OCO3)C1` (stereo not given), the cytotoxicity at 10 µM is -1.08%.
For `Cc1cc(C)c2c(C(=O)N(C)C)cc(-c3cnc(N)nc3)nc2c1`, the cytotoxicity at 10 µM is -8.87%.
Turning to `COc1ncccc1C(=O)N1CC[C@H]2C[C@@H](c3ccncn3)O[C@@H]2C1`, the cytotoxicity at 10 µM was -2.24%.
For `Cc1cnc(CN2CC=C(c3c[nH]c4ncccc34)CC2)o1`, the cytotoxicity at 10 µM was determined as 25%.
As for `Cc1ccc(C(=O)N2CCOC(c3nc(C(C)(C)C)n[nH]3)C2)c(=O)[nH]1` (stereo not given), the cytotoxicity at 10 µM was 1.31%.
On to `COC(=O)CC1CCCCN1CC(=O)NCCc1ccc(F)cc1` (stereo not given), for which the cytotoxicity at 10 µM is -8.61%.
Consider `O=C(c1ccc(OCC2CC2)nc1)N1CCCC(n2ccnc2)C1` (stereo not given), for which the cytotoxicity at 10 µM is -9.16%.
